# Legend:
# Homo sapiens [1] = species: Homo sapiens; assay: Adsorbed radiation dose value was calculated to human spleen; type: functional
# Procedure, shortened: (§1)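 Human absorbed radiation dose estimated by the standard MIRD method from rat tissue distribution (% dose/g, 1 h–21 days) and excretion data. Excretion came from three individually caged female rats, with urine and feces collected daily over 21 days.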
# Homo sapiens [2] = species: Homo sapiens; assay: Adsorbed radiation dose value was calculated to human lungs; type: functional; procedure, shortened: as §1
# Homo sapiens [3] = species: Homo sapiens; assay: Adsorbed radiation dose value was calculated to human total body; type: functional; procedure, shortened: as §1
# Homo sapiens [4] = species: Homo sapiens; assay: Adsorbed radiation dose value was calculated to human ovaries; type: functional, Female gonad; procedure, shortened: as §1
# Homo sapiens [5] = species: Homo sapiens; assay: Adsorbed radiation dose value was calculated to human kidney; type: functional; procedure, shortened: as §1
# Homo sapiens [6] = species: Homo sapiens; assay: Adsorbed radiation dose value was calculated to human small intestine; type: functional; procedure, shortened: as §1
# Homo sapiens [7] = species: Homo sapiens; assay: Adsorbed radiation dose value was calculated to human adrenal; type: functional; procedure, shortened: as §1
# Homo sapiens [8] = species: Homo sapiens; assay: Adsorbed radiation dose value was calculated to human liver; type: functional; procedure, shortened: as §1
# Homo sapiens [9] = species: Homo sapiens; assay: Adsorbed radiation dose value was calculated to human pancreas; type: functional; procedure, shortened: as §1
compound,measurement,setting,value
CC(C)[73Se]CCC[C@H](C)[C@H]1CC[C@H]2[C@@H]3CC=C4C[C@@H](O)CC[C@]4(C)[C@H]3CC[C@]12C,Dose,Homo sapiens [1],1.9 rd mCi-1
same,Dose,Homo sapiens [2],1.7 rd mCi-1
same,Dose,Homo sapiens [3],0.24 rd mCi-1
same,Dose,Homo sapiens [4],1.2 rd mCi-1
same,Dose,Homo sapiens [5],0.67 rd mCi-1
same,Dose,Homo sapiens [6],0.64 rd mCi-1
same,Dose,Homo sapiens [7],1.6 rd mCi-1
same,Dose,Homo sapiens [8],1.7 rd mCi-1
same,Dose,Homo sapiens [9],0.5 rd mCi-1

# — ChEMBL document CHEMBL1122384, “Synthesis and evaluation of 24-(isopropyl[75Se]seleno)chol-5-en-3 beta-ol” (J Med Chem, 1983)
